This note sets out measurements from publication PMC11665275 (Organic & Biomolecular Chemistry, 2024).

The nature of the series: Circular dichroism. As to conditions: CD, PBS pH 7.4 (aqueous), 200 μM peptide, 25 °C, from MRE at 222 nm. The class given is physicochemical. In short, it runs like this:
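Spectra taken at 25 °C in PBS (137 mM NaCl, 2.7 mM KCl, 10 mM Na2HPO4, 1.8 mM KH2PO4, pH 7.4) with 200 μM peptide in a 0.1 cm quartz cuvette. Scanned 195–260 nm at 5 nm min−1, 0.50 nm bandwidth, 16 s integration. A single scan was solvent-corrected and converted to MRE. Helicity was calculated using the number of residues in the potential helical region and an empirical end-effect correction.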
A general note: CD spectra are sensitive to the conformation of chiral molecules.

Square brackets hold non-standard residues; d marks the D form. Ends that are not written are not given here. Orn = NCCC[C@H](N)C(=O)O; Dab = NCC[C@H](N)C(=O)O; Dap = NC[C@H](N)C(=O)O

In the case of AMRL[Orn]KFF[Dap]DFILQRKK [5_3–9_1], the “% Helicity in PBS (value in parentheses)” value was found to be 0.1%.

In the case of AMRL[Dab]KFF[Dab]DFILQRKK [5_2–9_2], the “% Helicity in PBS (value in parentheses)” value worked out at 0.9%.
